In ChEMBL document CHEMBL5113523, “Discovery of Cyclic Peptide Inhibitors Targeting PD-L1 for Cancer Immunotherapy” (J Med Chem, 2022):
The source made the active and inactive calls. No cut-off for these calls is given here. Bridge positions count the residues as written; N and C are the ends. Peptide text beside a SMILES is read from it.

What was measured:
[1] = Stability of the compound in human serum assessed as compound remaining measured after 3 hrs by LC-MS/MS analysis relative to control; assay type: ADME, cell-free; settings: read-out: Stability
Method in brief: (§1)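 Peptide incubated in 50% human serum at 37 °C. Aliquots taken at set time points up to 3 h and the intact peptide quantified by LC-MS/MS. Mean ± SD, n = 3.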

[2] = molecular target: T1, Programmed cell death protein 1/Programmed cell death 1 ligand 1 (Homo sapiens, UniProt Q9NZQ7); assay: Inhibition of human PD-1/PD-L1 interaction by surface plasmon resonance analysis; assay type: protein-complex assay
Method in brief: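 Competitive SPR with PD-1 immobilised on the chip. Various peptide concentrations were preincubated with human PD-L1 in running buffer, then injected. PD-L1 alone was injected as the control. Blocking was taken from the drop in SPR response relative to that control. Mean ± SD, n = 3.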

[3] = Stability of the compound in 50% human serum assessed as half life measured upto 200 mins by LC-MS/MS analysis; assay type: ADME, cell-free; method in brief: as §1
[4] = molecular target: Programmed cell death 1 ligand 1 (Homo sapiens) (UniProt Q9NZQ7); assay: Binding affinity to PD-L1 deficient in human MCF7 cells at 25 to 100 nM incubated for 1 hr by flow cytometry analysis; assay type: cell-based; settings: dose 25-100 nM
[5] = Production against apoptosis in human PBMC cells cocultured with DU-145 cells assessed as reduction in apoptosis of T cells at 10 uM measured after 24 hrs by annexin V-FITC/PI staining based FACScalibur flow cytometry (reference value: 24.5%); assay type: functional; parameters: scale not given: the % may be the effect or the level left
[6] = molecular target: Programmed cell death 1 ligand 1 (Homo sapiens) (UniProt Q9NZQ7); assay: Binding affinity to PD-L1 overexpressing in human MDA-MB-231 cells at 25 to 100 nM incubated for 1 hr by flow cytometry analysis; assay type: cell-based; settings: dose 25-100 nM
Method in brief: (§2)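 Cells detached with enzyme-free dissociation buffer, suspended in PBS at 1×10^6 cells/mL, incubated with Cy5-labelled peptide at various concentrations for 1 h at 37 °C under slow rotation. Cells spun at 300g for 10 min, washed, resuspended in PBS and read by flow cytometry. PD-L1 knockout MDA-MB-231 served as the negative cell line. Mean ± SD, n = 3.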

[7] = Production against apoptosis in human PBMC cells cocultured with DU-145 cells assessed as increase in IFNgamma level in CD8+ T cell at 10 uM measured after 24 hrs by FACScalibur flow cytometry (reference value: 1.3%); assay type: functional
[8] = molecular target: Programmed cell death 1 ligand 1 (Homo sapiens) (UniProt Q9NZQ7); assay: Binding affinity to PD-L1 overexpressing in human DU-145 cells at 25 to 100 nM incubated for 1 hr by flow cytometry analysis; assay type: cell-based; settings: dose 25-100 nM; method in brief: as §2
[9] = molecular target: Programmed cell death protein 1/Programmed cell death 1 ligand 1 (Mus musculus, UniProt Q9EP73); assay: Inhibition of mouse recombinant PD-1/PD-L1 interaction preincubated with compound for 2 hrs followed by PD-1 protein addition and measured after 1.5 hrs by inhibitor screening ELISA assay pair kit method; assay type: protein-complex assay
Method in brief: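 Plate-based ELISA. Mouse PD-L1 (100 ng) coated for 16 h at 4 °C, then blocked with 2% BSA for 1.5 h at 37 °C. Peptide added for 2 h at 37 °C, then biotinylated mouse PD-1 for 1.5 h. Detection with streptavidin-HRP and chromogenic substrate, stopped with 2N H2SO4; OD450 referenced to OD540. IC50 determined; mean ± SD, n = 3.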

CT26 [10] = assay: Antitumor activity against mouse CT26 cells implanted in BALB/c mouse syngeneic model at 0.5 mg/kg, ip administered daily starting from day 10 post inoculation and measured on day 18; assay type: functional, organism-based; settings: time 9.0 day
Method in brief: (§3)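 Balb/c mice (4 male + 4 female per group) implanted subcutaneously in right flank with ~1×10^6 CT26 cells; treatment began when tumors reached 200-250 mm3. Daily intraperitoneal dosing days 10–18, saline vehicle control group. Caliper volume = 1/2 × length × width2. TGI (%) = [1 − RTV treated/RTV control] × 100, RTV = day-18 volume / day-10 volume.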

[11] = Toxicity in BALB/c syngenic mouse bearing CT26 cells assessed as improvement in animal survival at 0.5 mg/kg, ip administered daily starting from day 10 post inoculation and measured on day 18; assay type: organism-based; settings: in vivo, 216 h, time 9 day
Method in brief: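 Male and female Balb/c mice (4 of each per group) with about 1×10^6 CT26 cells implanted subcutaneously in the right flank. Grouped when tumours reached 200-250 mm3. Dosed 0.5 mg/kg i.p. daily from day 10 to day 18; saline i.p. as negative control. Caliper volume = 1/2 × length × width². Survival curves recorded.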

Homo sapiens = species on record: Homo sapiens; assay: Antiproliferative activity against human DU-145 cells cocultured with PBMC cells at 10 uM incubated for 24 hrs by CellTiter-Glo luminescent cell viability assay; assay type: functional, cell-based
CT26 [12] = assay: Antitumor activity against mouse CT26 cells implanted in BALB/c mouse syngeneic model assessed as tumor growth inhibition at 0.5 mg/kg, ip administered daily starting from day 10 post inoculation and measured on day 18 (reference value: 0%); assay type: functional; settings: CT26, 216 h, time 9 day, read-out: TGI; method in brief: as §3
[13] = molecular target: T1, Programmed cell death protein 1/Programmed cell death 1 ligand 1; assay: Inhibition of human recombinant PD-1/PD-L1 interaction preincubated with compound for 2 hrs followed by PD-1 protein addition and measured after 1.5 hrs by inhibitor screening ELISA assay pair kit method; assay type: protein-complex assay
Method in brief: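 Plates coated with 100 ng recombinant human PD-L1 at 4°C for 16 h, washed with PBS pH 7.2-7.4, then blocked with 2% BSA for 1.5 h at 37°C. Peptides added at set concentrations for 2 h at 37°C, then biotinylated PD-1 for 1.5 h. Detection with streptavidin-HRP and chromogenic substrate, stopped with 2N H2SO4. A450 referenced to 540 nm. Mean ± SD, n = 3.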

[14] = Production against apoptosis in human PBMC cells cocultured with DU-145 cells assessed as increase in IFNgamma level in CD4+ T cell at 10 uM measured after 24 hrs by FACScalibur flow cytometry (reference value: 1.3%); assay type: functional
[15] = Stability of the compound in human serum assessed as drug degradation measured after 3 hrs by LC-MS/MS analysis; assay type: ADME, cell-free; method in brief: as §1

T1 sequence (Q15116 whole entry): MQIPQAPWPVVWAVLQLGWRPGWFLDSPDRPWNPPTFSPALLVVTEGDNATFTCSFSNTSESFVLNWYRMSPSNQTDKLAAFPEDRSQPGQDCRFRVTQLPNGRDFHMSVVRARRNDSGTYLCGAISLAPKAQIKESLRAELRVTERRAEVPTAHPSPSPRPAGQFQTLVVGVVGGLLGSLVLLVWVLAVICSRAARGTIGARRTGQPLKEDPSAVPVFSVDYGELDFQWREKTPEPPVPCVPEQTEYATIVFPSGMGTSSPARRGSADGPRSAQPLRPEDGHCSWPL
T1 sequence (Q9NZQ7 whole entry): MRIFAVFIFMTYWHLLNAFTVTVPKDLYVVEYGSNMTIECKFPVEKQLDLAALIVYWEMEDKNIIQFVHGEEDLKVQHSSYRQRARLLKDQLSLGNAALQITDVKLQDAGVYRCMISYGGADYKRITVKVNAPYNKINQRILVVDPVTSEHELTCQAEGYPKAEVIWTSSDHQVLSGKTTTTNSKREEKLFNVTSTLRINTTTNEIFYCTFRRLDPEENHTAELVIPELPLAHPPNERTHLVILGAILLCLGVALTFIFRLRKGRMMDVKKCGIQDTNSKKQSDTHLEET
Programmed cell death 1 ligand 1 (Homo sapiens), sequence (Q9NZQ7 whole entry): as above
Programmed cell death protein 1/Programmed cell death 1 ligand 1 (Mus musculus, UniProt Q9EP73), sequence (Q9EP73 whole entry): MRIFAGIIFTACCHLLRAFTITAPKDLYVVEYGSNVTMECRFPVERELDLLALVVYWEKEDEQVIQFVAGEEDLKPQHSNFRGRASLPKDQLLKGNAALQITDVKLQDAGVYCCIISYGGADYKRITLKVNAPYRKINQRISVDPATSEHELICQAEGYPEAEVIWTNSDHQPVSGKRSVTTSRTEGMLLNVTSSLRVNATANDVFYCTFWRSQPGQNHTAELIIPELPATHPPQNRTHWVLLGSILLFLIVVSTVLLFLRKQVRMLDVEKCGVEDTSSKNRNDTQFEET
Programmed cell death protein 1/Programmed cell death 1 ligand 1 (Mus musculus, UniProt Q9EP73), sequence (Q02242 whole entry, further chain): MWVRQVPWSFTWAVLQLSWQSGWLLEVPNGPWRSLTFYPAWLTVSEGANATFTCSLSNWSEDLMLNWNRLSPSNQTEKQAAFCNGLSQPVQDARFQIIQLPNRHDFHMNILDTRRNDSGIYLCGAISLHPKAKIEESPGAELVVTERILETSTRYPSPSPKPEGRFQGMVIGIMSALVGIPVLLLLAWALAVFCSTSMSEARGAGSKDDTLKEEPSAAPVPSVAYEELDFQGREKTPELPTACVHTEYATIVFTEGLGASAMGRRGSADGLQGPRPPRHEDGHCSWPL

Row | Compound | remaining at 3 h [1] [%] | IC50 [2] [µM] | half-life [3] [min] | Activity [4] | Activity [5] [%] | Activity [6] | Activity [7] [%] | Activity [8] | IC50 [9] [µM] | Activity (CT26 [10]) | Activity [11] | Activity (Homo sapiens) | inhibition in vivo at 0.5 mg/kg (CT26 [12]) [%] | IC50 [13] [µM] | Activity [14] [%] | Drug degradation [15]
1 | CC(=O)N[C@H]1CSSC[C@@H](C(=O)N[C@@H](Cc2c[nH]c3ccccc23)C(=O)N[C@@H](CC(N)=O)C(=O)N[C@@H](CC(C)C)C(=O)N[C@@H](CC(N)=O)C(=O)N[C@H](C(N)=O)[C@@H](C)O)NC(=O)[C@H](Cc2ccc(O)cc2)NC(=O)[C@H](Cc2ccc(O)cc2)NC(=O)[C@H](CO)NC(=O)[C@H](CCCNC(=N)N)NC(=O)[C@H](Cc2c[nH]cn2)NC1=O (Ac-CHRSYYCWNLNT-NH2; disulfide 1-7) | 25 | 0.143 | 70.8 | Active | 10.6 | Active | 1.5 | Active | 0.464 | Active | Toxic | Active | 33 | 0.44 | 1.3 | –
2 | CC(=O)N[C@H]1CSSC[C@@H](C(N)=O)NC(=O)[C@H](CC(N)=O)NC(=O)[C@H](CC(C)C)NC(=O)[C@H](CC(N)=O)NC(=O)[C@H](Cc2c[nH]c3ccccc23)NC(=O)[C@H]([C@@H](C)O)NC(=O)[C@H](Cc2ccc(O)cc2)NC(=O)[C@H](Cc2ccc(O)cc2)NC(=O)[C@H](CO)NC(=O)[C@H](CCCNC(=N)N)NC(=O)[C@H](Cc2c[nH]cn2)NC1=O (Ac-CHRSYYTWNLNC-NH2; disulfide 1-12) | – | 0.119 | 38.1 | Active | 12.2 | Active | 1.7 | Active | 0.552 | Active | Toxic | Active | 60.6 | 0.18 | 1.5 | –
3 | H-WHRSYYTWNLNT-OH | – | – | – | Active | 14.5 | Active | 1.4 | Active | 4.28 | – | Non-Toxic | – | 16.3 | – | 1.5 | Active
